Converted amounts (≈) assume the structure as drawn.
Assays:
[1] = WHO-TDR: Cytotoxicity; type: toxicity, cell-based; conditions: human, MRC5 cells
Plasmodium falciparum K1 = experiment: WHO-TDR: Malaria; type: functional, organism-based, Homo sapiens; conditions: Erythrocyte
How it was run: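 A diverse library of 10,000 compounds from Life Chemicals, filtered for drug-likeness and reactive groups, was screened against the intra-erythrocytic Plasmodium falciparum K1 strain in human red blood cells. Previously published standard procedures were followed, with a reference drug as positive control. Antiplasmodial potency is given as IC50.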

Trypanosoma cruzi = experiment: WHO-TDR: Chagas disease; type: functional, organism-based, Homo sapiens; conditions: MRC5
How it was run: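 Intracellular amastigotes of the Trypanosoma cruzi Tulahuen CL2 beta-galactosidase strain, grown in MRC-5SV2 human lung fibroblast host cells, were tested in a whole-organism screen. The compounds came from a 10,000-member diverse Life Chemicals library that had been filtered for drug-likeness and reactive groups. Previously published standard procedures were followed, with a reference drug as positive control, and potency is reported as IC50.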

[2] = system: Trypanosoma brucei brucei; experiment: WHO-TDR: Human African Trypanosomiasis (HAT); type: functional, organism-based; conditions: Squib-427
How it was run: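 A diverse library of 10,000 compounds from Life Chemicals, filtered for drug-likeness and reactive groups, was screened against bloodstream forms of Trypanosoma brucei Squib 427 strain in a whole-organism assay. Previously published standard procedures were followed, with reference drugs serving as positive controls. Antiparasitic potency is given as IC50.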

Leishmania infantum = experiment: WHO-TDR: Leishmaniasis; type: functional, organism-based, Mus musculus; conditions: Macrophage
How it was run: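 A diverse library of 10,000 compounds from Life Chemicals, filtered for drug-likeness and reactive groups, was screened against whole organisms. The targets were intracellular amastigotes of Leishmania infantum MHOM/MA(BE)/67 growing in murine peritoneal macrophages. Previously published standard procedures were followed, with a reference drug as positive control. Antiparasitic potency is given as IC50.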

Onchocerca ochengi = experiment: WHO-TDR: Onchocerciasis; type: functional; parameters: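 at 12.5 µM on microfilariae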
How it was run: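 Microfilariae of Onchocerca ochengi or Onchocerca lienalis, animal pathogens standing in for the human parasite, were exposed to compounds in a whole-organism screen. The compounds came from a 10,000-compound diverse Life Chemicals library filtered for drug-likeness and reactive groups. Results are expressed as percent inhibition and IC50.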

Brugia malayi = experiment: WHO-TDR: Lymphatic Filariasis; type: functional; parameters: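 tested at 10 µM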
How it was run: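 In a whole-organism assay, Brugia malayi microfilariae were screened against a diverse Life Chemicals library that had been filtered for drug-likeness and reactive groups. That library comprised 10,000 compounds. Activity is expressed as percent inhibition and as IC50.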

SMILES | IC50 (Plasmodium falciparum K1) | IC50 [2] | IC50 (Leishmania infantum) | IC50 [1] | IC50 (Trypanosoma cruzi) | % Inhibition (Onchocerca ochengi) | % Inhibition (Brugia malayi)
COc1ccc(-c2cn3c(C(=O)Nc4ccc(F)cc4F)csc3n2)cc1 | > 11.6 µg/mL | > 11.6 µg/mL | > 11.6 µg/mL | > 11.6 µg/mL | > 11.6 µg/mL | 100% | 0%
CC(=O)NCCNc1ccc(Nc2cc(C)ccn2)nn1 | 5.28 µg/mL (≈ 18.4 µM) | > 8.59 µg/mL | > 8.59 µg/mL | 6.36 µg/mL (≈ 22.2 µM) | > 8.59 µg/mL | 100% | 0%
O=S(=O)(NCCNc1ccc(Nc2ccccn2)nn1)c1ccccc1C(F)(F)F | 4.71 µg/mL (≈ 10.7 µM) | 4.31 µg/mL (≈ 9.83 µM) | > 13.2 µg/mL | 5.08 µg/mL (≈ 11.6 µM) | > 13.2 µg/mL | 100% | 25%
COc1ccc(C)cc1S(=O)(=O)N1CCN(c2ccc(Nc3cccnc3)nn2)CC1 | > 13.2 µg/mL | > 13.2 µg/mL | 4.28 µg/mL (≈ 9.71 µM) | 10.3 µg/mL (≈ 23.4 µM) | 3.89 µg/mL (≈ 8.83 µM) | 100% | 0%
COc1cc(N2CCN(C(=O)Nc3cccc(Cl)c3)CC2)nc(OC)n1 | > 11.3 µg/mL | > 11.3 µg/mL | > 11.3 µg/mL | > 11.3 µg/mL | > 11.3 µg/mL | 100% | 0%
Cc1nc2scc(-c3cccc(NC(=O)NC4CCCCC4)c3)n2c(=O)c1C | > 11.9 µg/mL | 4.05 µg/mL (≈ 10.2 µM) | > 11.9 µg/mL | > 11.9 µg/mL | 3.54 µg/mL (≈ 8.93 µM) | 100% | 0%
CC(C)c1ccc(Nc2ncnc3[nH]ncc23)cc1 | > 7.6 µg/mL | > 7.6 µg/mL | 5.18 µg/mL (≈ 20.4 µM) | > 7.6 µg/mL | 4.44 µg/mL (≈ 17.5 µM) | 100% | 0%
O=C(Cc1csc(Nc2ccc(OC(F)(F)F)cc2)n1)NCC1CCCO1 (stereo not given) | > 12 µg/mL | > 12 µg/mL | > 12 µg/mL | > 12 µg/mL | 5.45 µg/mL (≈ 13.6 µM) | 100% | 20%
CCOC(=O)N1CCN(C(=O)Nc2nc(CC(=O)Nc3nc4ccccc4s3)cs2)CC1 | > 14.2 µg/mL | > 14.2 µg/mL | > 14.2 µg/mL | > 14.2 µg/mL | > 14.2 µg/mL | 100% | 20%
COc1ccccc1CNC(=O)CCc1csc(NC(=O)c2ccc(F)cc2)n1 | > 12.4 µg/mL | > 12.4 µg/mL | > 12.4 µg/mL | > 12.4 µg/mL | > 12.4 µg/mL | 100% | 0%
Cc1cc(NS(=O)(=O)c2c(C)noc2C)n(C2CCS(=O)(=O)C2)n1 (stereo not given) | > 11.2 µg/mL | > 11.2 µg/mL | > 11.2 µg/mL | > 11.2 µg/mL | > 11.2 µg/mL | 100% | 0%
CSc1ccccc1NC(=O)CCc1csc(NC(=O)c2cccs2)n1 | > 12.1 µg/mL | 4.15 µg/mL (≈ 10.3 µM) | 12.1 µg/mL (≈ 30 µM) | > 12.1 µg/mL | 5.38 µg/mL (≈ 13.3 µM) | 100% | 0%
COc1ccc(S(=O)(=O)Nc2cc(C)nn2C2CCS(=O)(=O)C2)cc1C (stereo not given) | > 12 µg/mL | > 12 µg/mL | > 12 µg/mL | > 12 µg/mL | > 12 µg/mL | 100% | 0%
O=C(CCc1csc(NC(=O)c2ccco2)n1)NCc1c(F)cccc1F | > 11.7 µg/mL | > 11.7 µg/mL | > 11.7 µg/mL | > 11.7 µg/mL | > 11.7 µg/mL | 100% | 0%
FC(F)Sc1ccc(Nc2ncnc3[nH]ncc23)cc1 | > 8.8 µg/mL | > 8.8 µg/mL | > 8.8 µg/mL | > 8.8 µg/mL | > 8.8 µg/mL | 100% | 0%
O=S(=O)(c1ccccc1)N1CCN(c2ccc(Nc3ccncc3)nn2)CC1 | > 11.9 µg/mL | > 11.9 µg/mL | 0.385 µg/mL (≈ 0.971 µM) | > 11.9 µg/mL | > 11.9 µg/mL | 0% | 0%
COc1ccc(-c2cn3c(C(=O)Nc4cc(C)on4)csc3n2)cc1 | > 10.6 µg/mL | > 10.6 µg/mL | > 10.6 µg/mL | > 10.6 µg/mL | > 10.6 µg/mL | 100% | 0%
COc1ccc(-c2cn3c(C(=O)Nc4ccc(OC(F)(F)F)cc4)csc3n2)cc1 | 4.41 µg/mL (≈ 10.2 µM) | 4.11 µg/mL (≈ 9.49 µM) | 4.21 µg/mL (≈ 9.71 µM) | 1.79 µg/mL (≈ 4.14 µM) | 3.69 µg/mL (≈ 8.5 µM) | 100% | 0%
CN(C)c1ccc(NC(=O)Cc2csc(SCc3ccncc3)n2)cc1 | > 11.5 µg/mL | > 11.5 µg/mL | 3.65 µg/mL (≈ 9.49 µM) | > 11.5 µg/mL | 3.47 µg/mL (≈ 9.03 µM) | 100% | 0%
COc1ccc(-c2cn3c(C(=O)Nc4cc(C)ccc4C)csc3n2)cc1 | > 11.3 µg/mL | 3.11 µg/mL (≈ 8.23 µM) | 5.86 µg/mL (≈ 15.5 µM) | > 11.3 µg/mL | > 11.3 µg/mL | 100% | 0%
O=C(CCc1csc(NC(=O)c2ccco2)n1)Nc1ccc(Cl)cc1 | > 11.3 µg/mL | > 11.3 µg/mL | > 11.3 µg/mL | > 11.3 µg/mL | 3.67 µg/mL (≈ 9.77 µM) | 100% | 0%
Cc1cc(=O)[nH]c(-n2nc(-c3cccs3)cc2NC(=O)C2(c3ccc(Cl)cc3)CCCC2)n1 | 4.97 µg/mL (≈ 10.4 µM) | 0.412 µg/mL (≈ 0.858 µM) | 0.517 µg/mL (≈ 1.08 µM) | 0.682 µg/mL (≈ 1.42 µM) | 0.466 µg/mL (≈ 0.971 µM) | 75% | 0%

The next lines start with results.

IC50 (Plasmodium falciparum K1) | IC50 [2] | IC50 (Leishmania infantum) | SMILES | IC50 [1] | IC50 (Trypanosoma cruzi) | % Inhibition (Onchocerca ochengi) | % Inhibition (Brugia malayi)
> 12.4 µg/mL | > 12.4 µg/mL | 4.03 µg/mL (≈ 9.71 µM) | O=C(CCc1csc(NC(=O)c2cccs2)n1)Nc1nc2ccccc2s1 | > 12.4 µg/mL | > 12.4 µg/mL | 100% | 0%
> 12.3 µg/mL | > 12.3 µg/mL | > 12.3 µg/mL | O=C(Cc1csc(SCc2ccncc2)n1)N1CCN(c2ccccc2)CC1 | > 12.3 µg/mL | 4.2 µg/mL (≈ 10.2 µM) | 100% | 0%
> 12.9 µg/mL | 4.46 µg/mL (≈ 10.3 µM) | 6.7 µg/mL (≈ 15.5 µM) | O=C(Cc1csc(Nc2cccc(Cl)c2)n1)N1CCN(C(=O)c2ccco2)CC1 | 3.98 µg/mL (≈ 9.24 µM) | 4.55 µg/mL (≈ 10.6 µM) | 100% | 20%
> 12.5 µg/mL | 4.19 µg/mL (≈ 10.1 µM) | 5.26 µg/mL (≈ 12.7 µM) | COc1ccccc1CCNC(=O)CCc1csc(NC(=O)c2cccs2)n1 | 5.79 µg/mL (≈ 13.9 µM) | 3.8 µg/mL (≈ 9.15 µM) | 100% | 0%
13.3 µg/mL (≈ 30 µM) | 0.382 µg/mL (≈ 0.859 µM) | > 13.3 µg/mL | COc1ccc(-c2cn3c(CCC(=O)NCCc4c[nH]c5ccccc45)csc3n2)cc1 | > 13.3 µg/mL | 2.66 µg/mL (≈ 5.99 µM) | 100% | 20%
0.473 µg/mL (≈ 1.08 µM) | 3.61 µg/mL (≈ 8.23 µM) | 4.26 µg/mL (≈ 9.71 µM) | Cc1cc(C)c(S(=O)(=O)N2CCN(c3ccc(Nc4ccncc4)nn3)CC2)cc1C | 1.94 µg/mL (≈ 4.43 µM) | 0.782 µg/mL (≈ 1.78 µM) | 0% | 0%
> 10.5 µg/mL | > 10.5 µg/mL | > 10.5 µg/mL | Cc1nc2scc(-c3cccc(NS(C)(=O)=O)c3)n2c(=O)c1C | > 10.5 µg/mL | > 10.5 µg/mL | 100% | 0%
> 8.05 µg/mL | > 8.05 µg/mL | 0.261 µg/mL (≈ 0.973 µM) | COc1cc(NCCNC(=O)C(C)C)nc(OC)n1 | > 8.05 µg/mL | > 8.05 µg/mL | 0% | 0%
10.6 µg/mL (≈ 24.6 µM) | > 12.9 µg/mL | > 12.9 µg/mL | CCOC(=O)N1CCC(NC(=O)CCc2csc(NC(=O)c3ccccc3)n2)CC1 | 4.08 µg/mL (≈ 9.49 µM) | > 12.9 µg/mL | 100% | 0%
> 11.9 µg/mL | 4.69 µg/mL (≈ 11.8 µM) | > 11.9 µg/mL | Cc1cc(-c2nnc(SCC(=O)Nc3cccc(C(F)(F)F)c3)o2)c(C)o1 | > 11.9 µg/mL | > 11.9 µg/mL | 100% | 0%
> 12 µg/mL | > 12 µg/mL | > 12 µg/mL | O=C(Cc1csc(Nc2ccc(F)cc2)n1)N1CCN(c2ncccn2)CC1 | > 12 µg/mL | 5.13 µg/mL (≈ 12.9 µM) | 100% | 20%
> 10.5 µg/mL | > 10.5 µg/mL | > 10.5 µg/mL | CCC(Sc1ccc(NC(=O)c2cccc(F)c2)nn1)C(=O)OC (stereo not given) | 9.15 µg/mL (≈ 26.2 µM) | > 10.5 µg/mL | 100% | 0%
9.79 µg/mL (≈ 24.3 µM) | > 12.1 µg/mL | > 12.1 µg/mL | O=C(NCCNc1ccc(Nc2cccnc2)nn1)c1cccc(C(F)(F)F)c1 | > 12.1 µg/mL | > 12.1 µg/mL | 100% | 0%

Reference: ChEMBL document CHEMBL2093137, “WHO-TDR NTD Screening”
